Source: PubChem (The Scripps Research Institute Molecular Screening Center)
PLCb3 inh = PLC-beta3 (human) inhibition, primary screen; Purified PLC-beta3, fluorogenic substrate, fluorescence; 370,000 tested, 0.18% active; inhibition, % at 12.2 µM; Q01970; in the data active = inhibition above about 11%
PLCg1 inh = inhibitors of human phospholipase C gamma1; AID 720700; 370,000 tested, 0.84% active; purified PLC-gamma1, fluorogenic substrate, fluorescence; inhibition, % at 12.2 µM
Tn6 DDE FP = DD(E)-Tn6 binding inhibition, primary FP screen; P02675; AID 720509; Fibrin DD(E) TRITC-Tn6 fluorescence polarization displacement; inhibition, % at 8.3 µM; 370,000 tested, 0.21% active;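 active = inhibition above a per-campaign cutoff: mean of compounds within control limits plus 3 SD, cut at about 15% in these data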
ADAM17 inh = ADAM17 inhibition, QFRET primary screen. inhibition, % at 6.95 µM. AID 720648. recombinant ADAM17, EDANS/DABCYL FRET peptide cleavage. 370,000 tested, 0.83% active;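 active = inhibition above the mean of compounds lying between control limits plus 3 SD, set per campaign, cut at about 8.5% in these data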
Target sequence (P78536 215-824 limits assumed): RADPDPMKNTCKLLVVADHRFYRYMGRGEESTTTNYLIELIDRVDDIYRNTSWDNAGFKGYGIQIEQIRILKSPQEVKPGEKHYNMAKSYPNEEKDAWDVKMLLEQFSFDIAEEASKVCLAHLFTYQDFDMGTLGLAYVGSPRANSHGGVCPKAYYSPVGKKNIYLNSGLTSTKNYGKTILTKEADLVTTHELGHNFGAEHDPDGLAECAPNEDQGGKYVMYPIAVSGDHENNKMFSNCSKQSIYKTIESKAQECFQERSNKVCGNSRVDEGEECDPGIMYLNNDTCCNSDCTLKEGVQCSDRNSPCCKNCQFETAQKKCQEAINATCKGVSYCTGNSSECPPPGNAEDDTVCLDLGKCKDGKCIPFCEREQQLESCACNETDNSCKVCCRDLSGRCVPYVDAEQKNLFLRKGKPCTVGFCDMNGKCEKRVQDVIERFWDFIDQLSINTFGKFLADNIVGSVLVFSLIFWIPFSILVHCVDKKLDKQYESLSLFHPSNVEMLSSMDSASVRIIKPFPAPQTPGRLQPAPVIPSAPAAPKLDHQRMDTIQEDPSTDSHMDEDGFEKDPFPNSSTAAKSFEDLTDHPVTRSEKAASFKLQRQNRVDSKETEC
Tn7 DDE FP = DD(E)-Tn7 binding inhibition, primary FP screen; FP displacement of FITC-Tn7 peptide from fibrin DD(E); 0% = median of compound wells per plate; AID 720508; 370,000 tested, 0.13% active; inhibition, % at 8.3 µM;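 active = inhibition above the mean of compounds falling within the control limits plus 3 SD of them, cut at about 14% in these data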
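Measure: % inhibition scaled between sample-field median and high-control FP; Test system: human fibrin DD(E); Quantity: 2 µM final DD(E) protein; Doses: one dose, 8.3 µM nominal; Schedule: compound with protein 10 min, then 3 h after probe, room temperature; Detection: fluorescence polarization; Medium: Tris buffer with calcium and detergent, pH 7.8.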
ADAM10 inh = inhibitors of human ADAM10 | O14672 | recombinant ADAM10, EDANS/DABCYL FRET peptide cleavage, 3 h | inhibition, % at 7 µM | 370,000 tested, 0.62% active | AID 720582;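 active = inhibition above a per-campaign cutoff equal to the mean of compounds falling between control-based bounds plus 3 SD, cut at about 20% in these data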
PLCgamma1 ctr = PLC-gamma1 inhibition, counter-screen for PLC-beta3 hits. shares compounds with PLCg1 inh. purified PLC-gamma1, fluorogenic substrate, fluorescence. inhibition, % at 12.3 µM. 3,300 tested, 3.1% active
PLCbeta3 conf = human PLC-beta3 inhibition, confirmation | shares compounds with PLCg1 inh | purified PLC-beta3, fluorogenic substrate fluorescence | inhibition, % at 12.3 µM | 3,300 tested, 1% active | AID 743261; in the data active = inhibition above about 11%
Hits are given with their value. Hits are enriched below; roughly 2.3% of the tested compounds scored in any of these assays. Cut-off read from the data, not from the text of the source, unless noted: active = inhibition above about 9.5%; inactive = the rest.

For CCc1nc2nc(C)c(NS(=O)(=O)c3ccc(F)cc3)c(=O)n2[nH]1 the results were PLCb3 inh inactive, PLCg1 inh 11.0, Tn6 DDE FP inactive, ADAM17 inh inactive, Tn7 DDE FP inactive, ADAM10 inh inactive, PLCgamma1 ctr inactive and PLCbeta3 conf inactive.
Cc1ccc(NC(=O)CC2SC(=O)N(c3ccccc3)C2=O)cc1 (centres undefined) was read as PLCb3 inh inactive, PLCg1 inh inactive, Tn6 DDE FP inactive, ADAM17 inh inactive, Tn7 DDE FP inactive and ADAM10 inh inactive.
COc1ccccc1N1CCN(C(c2ccc(Cl)cc2)c2nnnn2C(C)(C)C)CC1 (centres undefined) was read as PLCb3 inh inactive, PLCg1 inh 13, Tn6 DDE FP inactive, ADAM17 inh inactive, Tn7 DDE FP inactive, ADAM10 inh inactive, PLCgamma1 ctr inactive and PLCbeta3 conf inactive.
Cc1cc(C)nc(SCc2nnc(SCC(=O)Nc3c(C)cccc3C)o2)n1 was read as PLCb3 inh inactive, PLCg1 inh 11.5, Tn6 DDE FP inactive, ADAM17 inh inactive, Tn7 DDE FP inactive, ADAM10 inh inactive, PLCgamma1 ctr inactive and PLCbeta3 conf inactive.
`O=c1c(=O)n(O)c2ccccc2n1O` gave PLCb3 inh inactive, PLCg1 inh 12.6, Tn6 DDE FP inactive, ADAM17 inh inactive, Tn7 DDE FP inactive, ADAM10 inh inactive, PLCgamma1 ctr inactive and PLCbeta3 conf inactive.
Screening COc1ccc(CSc2nnc(SCc3ccccc3)s2)cc1 returned PLCb3 inh inactive, PLCg1 inh inactive, Tn6 DDE FP inactive, ADAM17 inh inactive, Tn7 DDE FP inactive and ADAM10 inh inactive.
CCCCn1nnnc1C(c1ccccc1)N1CCN(c2ncccn2)CC1 (centres undefined) was read as PLCb3 inh inactive, PLCg1 inh inactive, Tn6 DDE FP inactive, ADAM17 inh inactive, Tn7 DDE FP inactive and ADAM10 inh inactive.
Screening COc1ccc(-n2c(COc3ccccc3)nnc2SCC(=O)Nc2ccc3c(c2)OCCO3)cc1 returned PLCb3 inh inactive, PLCg1 inh inactive, Tn6 DDE FP inactive, ADAM17 inh inactive, Tn7 DDE FP inactive and ADAM10 inh inactive.
O=C(NCCc1ccccc1)C1CCCN1S(=O)(=O)c1ccc(F)cc1 (centres undefined) was read as PLCb3 inh 12, PLCg1 inh inactive, Tn6 DDE FP inactive, ADAM17 inh inactive, Tn7 DDE FP inactive, ADAM10 inh inactive, PLCgamma1 ctr inactive and PLCbeta3 conf inactive.
For CC(=O)C1(C(=O)NC2CCCC2)CC(c2ccccn2)=NO1 (centres undefined) the results were PLCb3 inh inactive, PLCg1 inh inactive, Tn6 DDE FP inactive, ADAM17 inh inactive, Tn7 DDE FP inactive and ADAM10 inh inactive.
CC(C)(N[C@@H](Cc1ccccc1)C(=O)NCCc1c[nH]c2ccccc12)C(=O)NC1CCCCC1 was read as PLCb3 inh inactive, PLCg1 inh inactive, Tn6 DDE FP inactive, ADAM17 inh inactive, Tn7 DDE FP inactive and ADAM10 inh inactive.
Screening CC[C@]12c3[nH]c4ccc(Cl)cc4c3CCN1C(=O)[C@@H](CC(=O)NCCN1CCOCC1)C[C@@H]2C(=O)N1CCN(C(=O)c2ccco2)CC1 returned PLCb3 inh inactive, PLCg1 inh 12.6, Tn6 DDE FP inactive, ADAM17 inh inactive, Tn7 DDE FP inactive, ADAM10 inh inactive, PLCgamma1 ctr inactive and PLCbeta3 conf inactive.
CC(C)(C)C(=O)CSc1nccc(=O)[nH]1 was read as PLCb3 inh inactive, PLCg1 inh 10, Tn6 DDE FP inactive, ADAM17 inh inactive, Tn7 DDE FP inactive, ADAM10 inh inactive, PLCgamma1 ctr inactive and PLCbeta3 conf inactive.
Screening O=C(c1cc(F)ccc1F)N1CCC(Oc2cccnc2)CC1 returned PLCb3 inh inactive, PLCg1 inh inactive, Tn6 DDE FP inactive, ADAM17 inh inactive, Tn7 DDE FP inactive and ADAM10 inh inactive.
`COc1ccccc1/C=C/C(=O)OCC(=O)c1c[nH]c2ccccc12` gave PLCb3 inh inactive, PLCg1 inh inactive, Tn6 DDE FP inactive, ADAM17 inh inactive, Tn7 DDE FP inactive and ADAM10 inh inactive.
`CN(C)C(=O)c1ccccc1Sc1cc(Cl)ccc1Cl` gave PLCb3 inh inactive, PLCg1 inh 15, Tn6 DDE FP inactive, ADAM17 inh inactive, Tn7 DDE FP inactive, ADAM10 inh inactive, PLCgamma1 ctr inactive and PLCbeta3 conf inactive.
For C=CC[C@H](CC(=O)N(CCO)Cc1ccccc1)C(=O)N[C@H](COC(=O)[C@@H](CC=C)CC(=O)OC(C)(C)C)Cc1ccccc1 the results were PLCb3 inh inactive, PLCg1 inh inactive, Tn6 DDE FP inactive, ADAM17 inh inactive, Tn7 DDE FP inactive and ADAM10 inh inactive.
Screening CC(C)CN1C(=O)[C@]2(CC(=O)N(C)C2c2ccccc2)c2cc(-n3cc(-c4ccccc4)nn3)ccc21 (some centres undefined) returned PLCb3 inh inactive, PLCg1 inh inactive, Tn6 DDE FP inactive, ADAM17 inh inactive, Tn7 DDE FP inactive and ADAM10 inh inactive.
Screening COc1ccc(CCN(C)C(=O)CN2C(=O)NC3(CCCc4ccccc43)C2=O)cc1OC (centres undefined) returned PLCb3 inh inactive, PLCg1 inh 12.5, Tn6 DDE FP inactive, ADAM17 inh inactive, Tn7 DDE FP inactive, ADAM10 inh inactive, PLCgamma1 ctr inactive and PLCbeta3 conf inactive.
CC(COc1ccc(C#N)c(F)c1)CN1CCC(C(O)(c2ccccc2)c2ccccc2)CC1 (centres undefined) was read as PLCb3 inh inactive, PLCg1 inh inactive, Tn6 DDE FP inactive, ADAM17 inh inactive, Tn7 DDE FP inactive and ADAM10 inh inactive.
Screening COc1ccc(CN(C)C(=O)C2CCCN(c3nc4ccccc4o3)C2)cc1 (centres undefined) returned PLCb3 inh inactive, PLCg1 inh inactive, Tn6 DDE FP inactive, ADAM17 inh inactive, Tn7 DDE FP inactive and ADAM10 inh inactive.
O=S(=O)(/N=C(/Nc1ccccc1)C(F)(F)F)c1ccccc1 was read as PLCb3 inh inactive, PLCg1 inh 9.6, Tn6 DDE FP inactive, ADAM17 inh inactive, Tn7 DDE FP inactive, ADAM10 inh inactive, PLCgamma1 ctr inactive and PLCbeta3 conf inactive.
`C=CCN1[C@H](C)COc2cccc(F)c2S1(=O)=O` gave PLCb3 inh inactive, PLCg1 inh inactive, Tn6 DDE FP inactive, ADAM17 inh inactive, Tn7 DDE FP inactive and ADAM10 inh inactive.
`CCN(CC)CCNC(=O)C1(O)c2cc(Br)ccc2NC(=O)N1c1ccc(Cl)cc1` (centres undefined) gave PLCb3 inh inactive, PLCg1 inh 12, Tn6 DDE FP inactive, ADAM17 inh inactive, Tn7 DDE FP inactive, ADAM10 inh inactive, PLCgamma1 ctr inactive and PLCbeta3 conf inactive.
Screening NC1(CO)COC(c2ccccc2)OC1 (centres undefined) returned PLCb3 inh 11.8, PLCg1 inh inactive, Tn6 DDE FP inactive, ADAM17 inh inactive, Tn7 DDE FP inactive, ADAM10 inh inactive, PLCgamma1 ctr inactive and PLCbeta3 conf inactive.
